Screening data deposited in PubChem by The Scripps Research Institute Molecular Screening Center.
CHRM4 agonist: CHRM4 agonism in calcium assay; CHO-K1 hM4/Gqi5, Fluo-8 calcium fluorescence; vehicle 0%, full acetylcholine response 100%; activation, % at 3 µM; AID 624127; 360,000 compounds, 0.14% hits;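 active = activation above the run mean over all test wells plus 3 SD, cut at about 32% in these data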;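 note: peak over basal fluorescence ratio per well then scaled between controls; 0% = DMSO wells and 100% = acetylcholine at EC100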
CHRM5 antagonist: CHRM5 antagonism in calcium assay; AID 624040; inhibition, % at 3 µM; CHO-hM5 cells, Fluo-8 calcium fluorescence, ACh EC80; 360,000 compounds, 0.59% hits; P08912;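 active = inhibition above a per-plate cutoff, the mean of that plate's test compounds plus 3 SD, cut at about 27% in these data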;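 note: 0% = acetylcholine EC80 with DMSO and 100% = DMSO without agonist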
Target sequence (P08912 whole entry, looked up): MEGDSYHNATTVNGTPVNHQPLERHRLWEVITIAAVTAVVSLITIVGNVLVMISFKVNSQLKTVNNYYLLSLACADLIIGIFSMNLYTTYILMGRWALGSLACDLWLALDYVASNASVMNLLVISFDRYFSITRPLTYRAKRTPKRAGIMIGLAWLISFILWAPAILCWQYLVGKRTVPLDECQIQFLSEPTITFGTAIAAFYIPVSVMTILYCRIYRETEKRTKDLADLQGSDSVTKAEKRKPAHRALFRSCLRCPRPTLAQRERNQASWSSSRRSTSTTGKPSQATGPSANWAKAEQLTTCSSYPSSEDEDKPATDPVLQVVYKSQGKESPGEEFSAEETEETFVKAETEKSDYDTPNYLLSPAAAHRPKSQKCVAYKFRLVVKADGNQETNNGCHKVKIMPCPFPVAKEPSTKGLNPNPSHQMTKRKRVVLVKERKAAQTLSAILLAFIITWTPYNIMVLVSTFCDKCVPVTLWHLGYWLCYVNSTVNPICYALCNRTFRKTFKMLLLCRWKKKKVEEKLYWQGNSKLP
M4 PAM: potentiates acetylcholine response at human M4 receptor. CHO-K1 hM4/Gqi5, Fluo-8 calcium fluorescence, ACh EC20; 0% = ACh EC20, 100% = maximal ACh. activation, % at 3 µM. P08173. 360,000 compounds, 0.4% hits;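 active = activation above its plate's cutoff, the mean activation of sample wells plus 3 SD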
M4 antag: blocks acetylcholine activation of human M4 receptor. CHO-hM4 cells, ACh EC80, Fluo-8 calcium fluorescence. inhibition, % at 3 µM. 360,000 compounds, 0.73% hits. AID 624125;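 active = inhibition above its plate's cutoff, the mean inhibition of sample wells plus 3 SD, cut at about 27% in these data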;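 note: 0% = acetylcholine EC80 with DMSO and 100% = DMSO without agonist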
M5 ag: CHRM5 agonism in calcium assay; P08912; CHO-K1 hM5 cells, Fluo-8 calcium fluorescence; 0% DMSO wells, 100% maximal acetylcholine response; activation, % at 3 µM; 360,000 compounds, 0.19% hits;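 active = activation above the run's mean over test compounds plus 3 SD, cut at about 23% in these data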;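 note: signal is peak over basal fluorescence ratio across the kinetic read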
CHRM5 PAM: CHRM5 positive allosteric modulation | P08912 | CHO-K1 hM5, Fluo-8 calcium, ACh EC20 PAM; 0% = ACh EC20, 100% = ACh EC100 | activation, % at 3 µM | 360,000 compounds, 0.3% hits | AID 624038;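 active = activation above the run cutoff, the mean activation of all test compounds plus 3 SD, cut at about 18% in these data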
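Test system: CHO-K1 hM5 cells / Doses: single-point, 3 µM nominal / Times: Post-acetylcholine fluorescence recording 140 s / Technique: Fluo-8 calcium fluorescence / Measure: Max/basal fluorescence ratio as % of EC20–EC100 ACh window / Benchmarks: low control EC20 acetylcholine (0%), high control EC100 acetylcholine (100%) / Replicates: one well per compound, no replicates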
The depositor's hits bear a star. In the library only some 1.9% were active in any assay of this set; here they are far more common.

Results for CN1CCCC(C(O)(c2ccccc2)c2ccccc2)C1 (configuration not stated) ?
CHRM4 agonist: 1; CHRM5 antagonist: -2; M4 PAM: -18; M4 antag: -11; M5 ag: -20; CHRM5 PAM: -14

What do the screens show for `CCC(=NCc1ccco1)c1c(O)n(-c2ccc(OC)cc2)c(=O)[nH]c1=O`?
CHRM4 agonist: 1; CHRM5 antagonist: 10; M4 PAM: 4; M4 antag: -5; M5 ag: 7; CHRM5 PAM: -7

Results for O=C(CCC(=O)N1C[C@H]2C[C@@H](C1)c1cccc(=O)n1C2)NCc1ccccc1 ?
CHRM4 agonist: 1; CHRM5 antagonist: 9; M4 PAM: 3; M4 antag: 5; M5 ag: 2; CHRM5 PAM: -1

Results for CN(C)c1ccc(/C=C2\C(=O)NC(=O)N(Cc3ccc(F)cc3)C2=O)cc1 ?
CHRM4 agonist: 2; CHRM5 antagonist: 8; M4 PAM: 0; M4 antag: 5; M5 ag: 2; CHRM5 PAM: -3

What do the screens show for `COc1ccc(CN2C(=O)NC(=O)/C(=C/c3ccoc3)C2=O)cc1`?
CHRM4 agonist: 16; CHRM5 antagonist: 2; M4 PAM: -5; M4 antag: -8; M5 ag: 29*; CHRM5 PAM: -4

What do the screens show for `S=P1(Oc2ccccc2)Nc2ccccc2N1`?
CHRM4 agonist: 1; CHRM5 antagonist: 4; M4 PAM: 0; M4 antag: -5; M5 ag: 1; CHRM5 PAM: -1

What do the screens show for `CCC(CO)(C(=O)OC1C[N+]2(C)CCC1CC2)c1ccccc1` (configuration not stated)?
CHRM4 agonist: -1; CHRM5 antagonist: 99*; M4 PAM: -25; M4 antag: 99*; M5 ag: -11; CHRM5 PAM: -19

Results for Cc1nc2ccc(Br)cc2c(=O)n1-c1ccc([N+](=O)[O-])c(C(F)(F)F)c1 ?
CHRM4 agonist: 12; CHRM5 antagonist: 32*; M4 PAM: -12; M4 antag: 20; M5 ag: 11; CHRM5 PAM: -27

How did COC(=O)C1=C(c2ccc(F)cc2F)C[C@@H]2CC[C@H]1N2C do in these assays?
CHRM4 agonist: 1; CHRM5 antagonist: 21; M4 PAM: -18; M4 antag: 29*; M5 ag: -12; CHRM5 PAM: -38

How did CCOc1cccc(CNCCc2c(C)[nH]c3ccc(OC(F)(F)F)cc23)c1O do in these assays?
CHRM4 agonist: 43*; CHRM5 antagonist: 42*; M4 PAM: -12; M4 antag: 29*; M5 ag: 24*; CHRM5 PAM: -15

Results for CCOc1ccccc1CN1CCCC(C(=O)c2cc(F)ccc2F)C1 (configuration not stated) ?
CHRM4 agonist: 0; CHRM5 antagonist: 9; M4 PAM: -13; M4 antag: 8; M5 ag: -5; CHRM5 PAM: -1

What do the screens show for `C[N+]1(C)C2CCC1CC(OC(=O)c1ccccc1)C2` (configuration not stated)?
CHRM4 agonist: 0; CHRM5 antagonist: 6; M4 PAM: -23; M4 antag: -3; M5 ag: -18; CHRM5 PAM: -22

Results for CC1OC(OC2CC(O)C3(CO)C4C(O)CC5(C)C(C6=CC(=O)OC6)CCC5(O)C4CCC3(O)C2)C(O)C(O)C1O (configuration not stated) ?
CHRM4 agonist: 0; CHRM5 antagonist: -2; M4 PAM: 9; M4 antag: -7; M5 ag: 3; CHRM5 PAM: 1

What do the screens show for `CCN(CC)CCCOC(=O)C(OC(C)C)(c1ccccc1)c1ccccc1`?
CHRM4 agonist: 6; CHRM5 antagonist: 98*; M4 PAM: -16; M4 antag: 83*; M5 ag: -4; CHRM5 PAM: -22

How did CCC(c1nnnn1Cc1ccccc1)N1CCC(n2c(=O)[nH]c3ccccc32)CC1 (configuration not stated) do in these assays?
CHRM4 agonist: 23; CHRM5 antagonist: 14; M4 PAM: -12; M4 antag: 27*; M5 ag: 9; CHRM5 PAM: -15

Results for O=C1CN=C(c2cc([N+](=O)[O-])ccc2Cl)c2cc([N+](=O)[O-])ccc2N1 ?
CHRM4 agonist: 1; CHRM5 antagonist: 3; M4 PAM: 14*; M4 antag: -3; M5 ag: 1; CHRM5 PAM: 4

Results for OCC[N+]12CCC(CC1)C(C(O)(c1ccccc1)c1ccccc1)C2 (configuration not stated) ?
CHRM4 agonist: 0; CHRM5 antagonist: 6; M4 PAM: -33; M4 antag: -3; M5 ag: -18; CHRM5 PAM: -9

Results for C#CC[N+]1(C)[C@@H]2CC[C@H]1CC(OC(=O)C(CO)c1ccccc1)C2 (some centres not stated) ?
CHRM4 agonist: 1; CHRM5 antagonist: 98*; M4 PAM: -19; M4 antag: 99*; M5 ag: -9; CHRM5 PAM: -21

How did O=[N+]([O-])c1ccc(N2CCOCC2)c2c1no[n+]2[O-] do in these assays?
CHRM4 agonist: 2; CHRM5 antagonist: 19; M4 PAM: 6; M4 antag: 1; M5 ag: 2; CHRM5 PAM: -6

What do the screens show for `O=c1[nH]c2ccccc2n1C1CCN(C(CCc2ccccc2)c2nnnn2C2CCCC2)CC1` (configuration not stated)?
CHRM4 agonist: 21; CHRM5 antagonist: 13; M4 PAM: -8; M4 antag: 17; M5 ag: 6; CHRM5 PAM: -13

What do the screens show for `C[Se]C[C@@H](N)C(=O)O`?
CHRM4 agonist: 1; CHRM5 antagonist: 3; M4 PAM: -6; M4 antag: 10; M5 ag: 0; CHRM5 PAM: -2

What do the screens show for `C=CCn1c(O)c(C(CC)=Nc2ccccc2NC(C)=O)c(=O)[nH]c1=O`?
CHRM4 agonist: 1; CHRM5 antagonist: -7; M4 PAM: 28*; M4 antag: 12; M5 ag: -1; CHRM5 PAM: 2

How did CC(=O)c1cn(Cc2ccc(C#N)cc2)c2ccccc12 do in these assays?
CHRM4 agonist: 3; CHRM5 antagonist: 42*; M4 PAM: -2; M4 antag: -9; M5 ag: -2; CHRM5 PAM: -16
